Shown are actives, neighbours in structure and some others; about 1.3% of the full set was active somewhere.
aDG glyco act = increases alpha dystroglycan glycosylation. Pro5-aDG cells, alpha-DG glycosylation AlphaScreen (IIH6); 0% Pro5, 100% B10-LARGE cell signal. activation, % at 10 µM. hit rate 0.22% among 360,000;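 active = activation of at least 8% versus controls, or a plate z-score of at least 8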;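 note: Pro5 are CHO cells carrying HIG-tagged alpha-DG that lacks glycosylation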
Rpn11 inh = Rpn11 (human) deubiquitinase inhibition; inhibition, % at 20 µM; hit rate 0.59% among 360,000; human 26S proteasome, Ub4-pepOG fluorescence polarization; 20S core pre-blocked with epoxomicin; O00487; AID 588493;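 active = inhibition at 20 µM, scaled to each plate's controls, above about 33%, limit read from the data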
TPT1 inh = blocks Candida albicans tRNA 2'-phosphotransferase; hit rate 0.81% among 300,000; recombinant caTPT1, FP RNA substrate dephosphorylation; inhibition, % at 5 µM; AID 1962;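 active = inhibition above the mean of all tested compounds plus 3 SD, set per screening campaign, cut at about 24% in these data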;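 note: plate controls were DMSO alone for no effect and ferristatin control at 100 nM for full effect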
HNF4A DNA FP = change in binding of human HNF4 alpha to DNA | activity change, % at 10 µM | HNF4a-FITC DNA binding, fluorescence polarization, 1 h | P41235 | hit rate 0.3% among 360,000; in the data active = activity change above about 30%, passing the limit was not always enough
XiGFP reactiv = activators of X-chromosome reactivation in mouse fibroblasts. XiGFP mouse fibroblasts, % GFP-positive cells imaging, 3 d; cells co-treated with 5-aza-dC sensitizer; scaled so ellipticine positive control = 100%. hit rate 0.055% among 360,000. AID 743238. activation, % at 7.58 µM;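 active = mean normalized replicate activation at least 10% and every replicate at or above 10%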;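 note: 0% = median of on-plate neutral control wells and 100% = ellipticine 6 µM median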
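Material: SV40-immortalized XiGFP fibroblast cells, line 68-5-11 | Buffer or medium: DMEM containing 5-aza-dC | Dosing: One concentration, pinned | Times: 3 d treatment, 15 min room-temperature fixation | Controls: Ellipticine 6 µM positive control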
CSN deneddyl inh = blocks human CSN-mediated cullin deneddylation; Q92905; Purified CSN, SCF-Nedd8-OG deneddylation, fluorescence polarization; inhibition, % at 12.5 µM; hit rate 0.38% among 360,000; AID 651999;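 active = pattern-corrected inhibition above about 35%, with an unprinted fluorescence ratio check between 0.5 and 1.5, limit read from the data, passing the limit was not always enough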;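 note: 0% = enzyme with substrate and 100% = substrate without enzyme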
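Assay system: purified human Csn5 enzyme expressed in HEK293T cells; Input: 0.24 nM Csn5 enzyme, final concentration; Reagent: 10 nM SCFSkp2-Nedd8OG; Compound dosing: 12.5 µM single point; Times: reaction 90 min, room temperature; Technique: fluorescence polarization readout.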
Rpn11 confirm = confirmation of human proteasome Rpn11 inhibitors; hit rate 29% among 1,900; AID 602318; purified human 26S proteasome, Ub4-pepOG fluorescence polarization; proteasome pretreated with epoxomicin; inhibition, % at 20 µM; shares compounds with Rpn11 inh
MMP-2 inh = counter-screen for RPN11 inhibitors: inhibition of human MMP-2; shares compounds with Rpn11 inh; recombinant MMP-2, FRET peptide cleavage fluorescence; inhibition, % at 20 µM; hit rate 4% among 1,900;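 note: human MMP-2 activated beforehand with APMA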
Thrombin inh = counter-screen for RPN11 inhibitors: inhibition of bovine thrombin. shares compounds with Rpn11 inh. bovine thrombin cleavage of Ub4-pepOG, fluorescence polarization. inhibition, % at 20 µM. hit rate 13% among 1,900;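 active = mean inhibition at least 40% at 20 µM, or signal 3 deviations below plate average, so some actives read negative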;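 note: plate controls were thrombin with DMSO for no effect and buffer wells lacking thrombin for full effect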
Target sequence (P00735 whole entry, looked up): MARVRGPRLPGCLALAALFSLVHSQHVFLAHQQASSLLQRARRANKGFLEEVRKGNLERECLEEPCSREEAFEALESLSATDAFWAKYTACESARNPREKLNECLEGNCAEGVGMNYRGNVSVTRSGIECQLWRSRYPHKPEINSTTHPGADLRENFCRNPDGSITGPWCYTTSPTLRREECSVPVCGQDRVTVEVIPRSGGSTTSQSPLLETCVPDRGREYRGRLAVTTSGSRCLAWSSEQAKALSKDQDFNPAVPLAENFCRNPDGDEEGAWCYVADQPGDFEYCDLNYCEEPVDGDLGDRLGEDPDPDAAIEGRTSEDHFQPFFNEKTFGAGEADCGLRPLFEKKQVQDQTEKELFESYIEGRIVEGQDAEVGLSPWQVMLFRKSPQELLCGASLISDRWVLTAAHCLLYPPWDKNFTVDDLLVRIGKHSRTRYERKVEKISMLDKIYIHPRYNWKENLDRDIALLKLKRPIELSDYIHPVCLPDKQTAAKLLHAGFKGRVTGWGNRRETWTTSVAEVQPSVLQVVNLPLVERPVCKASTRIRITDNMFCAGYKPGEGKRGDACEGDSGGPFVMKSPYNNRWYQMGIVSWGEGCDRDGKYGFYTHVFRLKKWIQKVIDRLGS
An asterisk follows results filed as active; . = no result shown; + = active, no number. Cut-off read from the data, not from the text of the source, unless noted: active = inhibition above about 40%; inactive = the rest.

SMILES	aDG glyco act	Rpn11 inh	TPT1 inh	HNF4A DNA FP	XiGFP reactiv	CSN deneddyl inh	Rpn11 confirm	MMP-2 inh	Thrombin inh
CCCN1CCN(C(=O)C2CCN(S(=O)(=O)c3ccc4c(c3)NC(=O)C(C)S4)CC2)CC1 (stereo unspecified)	0	40*	9	24	0	15	28	-1	15
COC1=C/C(=C/c2c(N)n3nc(CC(=O)N4CCCCC4)sc3nc2=O)C=CC1=O	1	51*	8	7	.	12	39	4	52*
C=CCn1cc(/C=N/NC(=O)COc2cccc3cccnc23)c2ccccc21	0	59*	3	3	0	0	88*	-10	53*
FC(F)Sc1ccc(NC(=S)NC2CCC(NC(=S)Nc3ccc(SC(F)F)cc3)CC2)cc1 (stereo unspecified)	0	143*	-5	22	.	7	9	21	-1
CCC(C)NC(=O)C1c2cc(OC)c(OC)cc2C(=O)N(C)C1c1ccc(OC)cc1 (stereo unspecified)	0	-5	1	1	.	3	.	.	.
CCOCCCNC(=O)N[C@@H](Cc1ccccc1)C(=O)OC	0	58*	-5	2	.	-2	-5	-4	-10
N#Cc1ccccc1OCC(=O)Nc1c(C(=O)C2CC2)oc2ccccc12	0	128*	-4	17	.	-1	5	-19	-6
O=c1[nH]c(-c2cccnc2)nc2sc(-c3ccccc3)cc12	0	2	2	6	0	3	.	.	.
COc1ccc(C=NNc2ccc([N+](=O)[O-])cc2S(=O)(=O)Nc2ccccc2C(=O)O)cc1OC	0	32	.	12	0	7	.	.	.
CCOc1ccc(C2NC(=O)C(C#N)=C(S)N2c2ccc(C)cc2)cc1OC (stereo unspecified)	0	70*	1	31*	.	1	5	23	-3
C[C@H](O)C#Cc1cnc2c(c1)C(=O)N([C@@H](C)CO)C[C@@H](C)[C@H](CN(C)CC1CCCCC1)O2	.	.	.	.	0	.	.	.	.
COc1cc([C@H]2c3[nH]c4ccccc4c3C[C@H]3C(=O)N4[C@@H](c5cc(OC)c(OC)c(OC)c5)c5[nH]c6ccccc6c5C[C@H]4C(=O)N23)cc(OC)c1OC	-1	8	-2	0	.	0	.	.	.
COc1ccc2cc(C(=O)C3CCCN(Cc4cnc(N5CCOCC5)s4)C3)ccc2c1 (stereo unspecified)	0	42*	-5	0	0	1	0	-20	6
C[C@H]1CN([C@@H](C)CO)S(=O)(=O)c2ccc(Br)cc2O[C@@H]1CN(C)C(=O)CN(C)C	.	.	.	.	1	.	.	.	.
COc1cccc(C(=O)Nc2cccc(-c3ccccc3)c2)c1	0	49*	1	-20	0	-3	4	5	-6
Cc1nnc2c3ccccc3c(-c3ccc(O)cc3)nn12	0	-7	3	-2	.	4	.	.	.
Cc1cccc(S(=O)(=O)c2c(N)n(/N=C/c3ccco3)c3nc4ccccc4nc23)c1	0	34	9	8	.	23	.	.	.
CCc1nnc(NC(=O)CCN2C(=O)/C(=C/c3cc(OC)c(OC)c(OC)c3)SC2=S)s1	0	48*	15	21	0	7	23	-41	42*
COc1ccc2c3c(n(C)c2c1)[C@@H](CO)N(C(C)=O)CC31CCN(Cc2cncnc2)CC1	.	.	.	.	0	.	.	.	.
C[C@@H]1CN([C@@H](C)CO)C(=O)c2cccc(NC(=O)C3CC3)c2O[C@@H]1CN(C)C(=O)Nc1ccc2c(c1)OCO2	.	.	.	.	0	.	.	.	.
Cc1cccc(NC(=O)C(C)SCc2nc3sc4c(c3c(=O)[nH]2)CCCC4)n1 (stereo unspecified)	0	48*	18	17	0	9	35	-19	24
Cc1ccccc1NC(=O)c1cc(C(=O)c2cc(Cl)ccc2O)cn(-c2ccccc2C)c1=O	0	47*	12	7	0	0	11	-79	-17
